# Laboratory results as given in ChEMBL document CHEMBL4177761, “Highlights of the Structure-Activity Relationships of Benzimidazole Linked Pyrrolidines Leading to the Discovery of the Hepatitis C Virus NS5A Inhibitor Pibrentasvir (ABT-530)” (J Med Chem, 2018).
# Changes are numbered by the printed parent chain.
# Columns and labels:
# [1] = Cmax in mouse at 3 mg/kg, po by LC-MS method; assay type: ADME, organism-based; parameters: dose 3 mg/kg, route oral; conditions: in vivo
# In short: (§1)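 Single dose, 3 mg/kg, in mouse or rat. IV vehicle: DMSO:Tween 80:PEG-400:D5W 2:5:20:73 (v/v). PO vehicle: Phosol 53 MCT:PEG-400:Poloxamer 124:Cremophor RH40 40:20:20:20 (w/w). Acetonitrile protein precipitation, then LC-MS/MS in negative-ion MRM against an internal standard; LOQ ~20 ng/mL.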
# [2] = AUC (0 to infinity) in mouse at 3 mg/kg, po by LC-MS method; assay type: ADME, organism-based; parameters: dose 3 mg/kg, route oral, time infinity; conditions: in vivo; in short: as §1
# [3] = Tmax in mouse at 3 mg/kg, po by LC-MS method; assay type: ADME, organism-based; conditions: in vivo
# [4] = Drug level in mouse at 3 mg/kg, po at 24 hrs by LC-MS method; assay type: ADME, organism-based; conditions: in vivo, read-out: Drug uptake; in short: as §1
# [5] = Intrinsic clearance in rat microsomes; assay type: ADME, Microsome
# [6] = Lipophilicity, log D of the compound by HPLC method; assay type: physicochemical
# [7] = Intrinsic clearance in human microsomes; assay type: ADME, Microsome
# [8] = Solubility of the compound by CLND method; assay type: physicochemical
# [9] = Permeability of the compound by PAMPA; assay type: ADME; conditions: read-out: permeability
# [10] = Volume of distribution at steady state in mouse at 3 mg/kg, iv by LC-MS method; assay type: ADME, organism-based; conditions: in vivo, read-out: Vdss
# In short: (§2)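 Mice received a single 3 mg/kg IV dose in 2:5:20:73 (v/v) DMSO:Tween 80:PEG-400:D5W. Heparinized plasma taken at 0.1, 0.25, 0.5, 1, 2, 4, 6, 9, 12 and 24 h. Samples precipitated with acetonitrile and assayed by negative-ion MRM LC-MS. Quantified by unweighted linear regression of parent/internal-standard area ratio against spiked standards; LOQ ~20 ng/mL.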
# [11] = Half life in mouse at 3 mg/kg, po by LC-MS method; assay type: ADME, organism-based; conditions: in vivo; in short: as §1
# [12] = AUC (0 to infinity) in mouse at 3 mg/kg, iv by LC-MS method; assay type: ADME, organism-based; parameters: dose 3 mg/kg, route intravenous, time infinity; conditions: in vivo; in short: as §1
# [13] = biological target: T1, Nonstructural protein 5A (Hepatitis C virus) (UniProt Q5L478); experiment: Inhibition of NS5A M28T mutant in HuH7 cell infected HCV genotype 1a H77 assessed as decrease in viral replication after 4 days by luciferase reporter gene assay relative to wild type protein; conditions: Hepatitis C virus (isolate H77)
# T1 sequence (whole entry): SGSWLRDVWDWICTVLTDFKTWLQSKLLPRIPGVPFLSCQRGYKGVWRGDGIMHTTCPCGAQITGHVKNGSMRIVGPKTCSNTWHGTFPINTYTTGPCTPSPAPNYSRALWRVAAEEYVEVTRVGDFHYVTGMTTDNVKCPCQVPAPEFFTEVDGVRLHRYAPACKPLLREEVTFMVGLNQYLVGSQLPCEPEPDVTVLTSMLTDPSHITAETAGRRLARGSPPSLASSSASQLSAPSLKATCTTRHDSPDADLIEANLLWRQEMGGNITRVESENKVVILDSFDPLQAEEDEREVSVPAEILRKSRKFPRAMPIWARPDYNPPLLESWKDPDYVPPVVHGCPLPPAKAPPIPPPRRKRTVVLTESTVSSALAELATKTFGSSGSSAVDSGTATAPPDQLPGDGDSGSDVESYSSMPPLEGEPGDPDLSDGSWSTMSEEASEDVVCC
# In short: (§3)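 Stable subgenomic luciferase replicons in Huh-7 cells: genotype 1a-H77 carrying NS5A substitutions M28T, Q30E, Q30R, Y93C, Y93H or Y93N, tested alongside the wild-type replicon. Cells are incubated 4 days with compound in DMEM with 5% FBS. Luciferase read-out, EC50 by 4-parameter logistic fit, and fold change versus wild type.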
# [14] = Plasma clearance in mouse at 3 mg/kg, iv by LC-MS method; assay type: ADME, organism-based; in short: as §1
# [15] = tested on: T2, Nonstructural protein 5A (Hepatitis C virus), Q5L478 [Y93H]; experiment: Inhibition of NS5A Y93H mutant in HuH7 cell infected HCV genotype 1b Con1 assessed as decrease in viral replication after 4 days by luciferase reporter gene assay relative to wild type protein; conditions: Hepatitis C virus (isolate Con1)
# T2 sequence (whole entry): T1 sequence (whole entry) with Y93H
# In short: (§4)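 Stable subgenomic luciferase replicons in Huh-7 cells: genotype 1b-Con1 carrying NS5A Y93H or Y93N, tested alongside the wild-type replicon. Cells are incubated 4 days with compound in DMEM with 5% FBS. Luciferase read-out, EC50 from a 4-parameter logistic fit, expressed as fold change versus wild type.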
# [16] = biological target: T1, Nonstructural protein 5A (Hepatitis C virus); experiment: Inhibition of NS5A Q30R mutant in HuH7 cell infected HCV genotype 1a H77 assessed as decrease in viral replication after 4 days by luciferase reporter gene assay relative to wild type protein; conditions: Hepatitis C virus (isolate H77); in short: as §3
# [17] = tested on: T3, Nonstructural protein 5A (Hepatitis C virus), Q5L478 [Y93C]; experiment: Inhibition of NS5A Y93C mutant in HuH7 cell infected HCV genotype 1a H77 assessed as decrease in viral replication after 4 days by luciferase reporter gene assay relative to wild type protein; conditions: Hepatitis C virus (isolate H77); in short: as §3
# T3 sequence (whole entry): T1 sequence (whole entry) with Y93C
# [18] = Oral bioavailability in mouse at 3 mg/kg by LC-MS method; assay type: ADME, organism-based; conditions: in vivo; in short: as §1
# [19] = Half life in mouse at 3 mg/kg, iv by LC-MS method; assay type: ADME, organism-based; conditions: in vivo; in short: as §1
# [20] = Volume of distribution at steady state during terminal phase in mouse at 3 mg/kg, iv by LC-MS method; assay type: ADME, organism-based; conditions: in vivo, read-out: Vbeta; in short: as §2
# [21] = tested on: T2, Nonstructural protein 5A (Hepatitis C virus), Q5L478 [Y93H]; experiment: Inhibition of NS5A Y93H mutant in HuH7 cell infected HCV genotype 1a H77 assessed as decrease in viral replication after 4 days by luciferase reporter gene assay relative to wild type protein; conditions: Hepatitis C virus (isolate H77); in short: as §3
# [22] = tested on: T4, Nonstructural protein 5A (Hepatitis C virus), Q5L478 [Y93N]; experiment: Inhibition of NS5A Y93N mutant in HuH7 cell infected HCV genotype 1a H77 assessed as decrease in viral replication after 4 days by luciferase reporter gene assay relative to wild type protein; conditions: Hepatitis C virus (isolate H77); in short: as §3
# T4 sequence (whole entry): T1 sequence (whole entry) with Y93N
# [23] = tested on: T4, Nonstructural protein 5A (Hepatitis C virus), Q5L478 [Y93N]; experiment: Inhibition of NS5A Y93N mutant in HuH7 cell infected HCV genotype 1b Con1 assessed as decrease in viral replication after 4 days by luciferase reporter gene assay relative to wild type protein; conditions: Hepatitis C virus (isolate Con1); in short: as §4
# [24] = biological target: T1, Nonstructural protein 5A (Hepatitis C virus); experiment: Inhibition of NS5A Q30E mutant in HuH7 cell infected HCV genotype 1a H77 assessed as decrease in viral replication after 4 days by luciferase reporter gene assay relative to wild type protein; conditions: Hepatitis C virus (isolate H77); in short: as §3
structure (smiles),measurement,setting,value
COC(=O)N[C@H](C(=O)N1CCC[C@H]1c1nc2cc(F)c([C@H]3CC[C@H](c4cc5[nH]c([C@@H]6CCCN6C(=O)[C@@H](NC(=O)OC)C(C)C)nc5cc4F)N3c3cc(F)c(N4CCC(c5ccc(F)cc5)CC4)c(F)c3)cc2[nH]1)C(C)C,Cmax,[1],1710 nM
same,AUC(0-inf),[2],26100 ng·h/mL
same,Tmax,[3],24 h
same,concentration at 24 h,[4],1710 nM
COC(=O)N[C@H](C(=O)N1CCC[C@H]1c1nc2ccc([C@H]3CC[C@H](c4ccc5nc([C@@H]6CCCN6C(=O)[C@@H](NC(=O)OC)C(C)C)[nH]c5c4)N3c3ccc(N4CCOCC4)cc3)cc2[nH]1)C(C)C,CLint scaled,[5],108 mL/min/kg
same,logD,[6],3.2
same,CLint scaled,[7],113 mL/min/kg
same,AUC(0-inf),[2],2 ng·h/mL
same,solubility kinetic,[8],14.2 µM
same,Papp,[9],0.73 ×10⁻⁶ cm/s
COC(=O)N[C@H](C(=O)N1CCC[C@H]1C(=O)Nc1ccc([C@@H]2CC[C@@H](c3ccc(NC(=O)[C@@H]4CCCN4C(=O)[C@@H](NC(=O)OC)C(C)C)cc3)N2c2ccc(C(C)(C)C)cc2)cc1)C(C)C [OMBITASVIR],Vd,[10],1.67 L/kg
same,Cmax,[1],636 nM
same,half-life,[11],11.7 h
same,AUC(0-inf),[12],26400 ng·h/mL
same,AUC(0-inf),[2],11000 ng·h/mL
same,fold change (FC),[13],8960
same,clearance,[14],1.83 mL/min/kg
same,fold change (FC),[15],77
same,fold change (FC),[16],800
same,fold change (FC),[17],1680
same,bioavailability,[18],41.7%
same,Tmax,[3],7 h
same,concentration at 24 h,[4],205 nM
same,half-life,[19],11 h
same,Vd,[20],1.8 L/kg
same,fold change (FC),[21],41400
same,fold change (FC),[22],66700
COC(=O)N[C@H](C(=O)N1CCC[C@H]1c1nc2cc(F)c([C@H]3CC[C@H](c4cc5[nH]c([C@@H]6CCCN6C(=O)[C@@H](NC(=O)OC)[C@@H](C)OC)nc5cc4F)N3c3cc(F)c(N4CCC(c5ccccc5)CC4)c(F)c3)cc2[nH]1)[C@@H](C)OC,fold change (FC),[13],1
same,fold change (FC),[23],0.3
same,fold change (FC),[15],1
same,fold change (FC),[16],1
same,fold change (FC),[17],1
same,fold change (FC),[24],2
same,fold change (FC),[21],6
same,fold change (FC),[22],5
COC(=O)N[C@H](C(=O)N1CCC[C@H]1c1nc2ccc([C@H]3CC[C@H](c4ccc5nc([C@@H]6CCCN6C(=O)[C@@H](NC(=O)OC)C(C)C)[nH]c5c4)N3c3ccc(N4CCCCC4)c(F)c3)cc2[nH]1)C(C)C,CLint scaled,[5],162 mL/min/kg
same,logD,[6],4.7
same,CLint scaled,[7],140 mL/min/kg
same,AUC(0-inf),[2],2000 ng·h/mL
same,solubility kinetic,[8],2.5 µM
same,Papp,[9],0.01 ×10⁻⁶ cm/s
COC(=O)N[C@H](C(=O)N1CCC[C@H]1c1nc2ccc([C@H]3CC[C@H](c4ccc5nc([C@@H]6CCCN6C(=O)[C@@H](NC(=O)OC)C(C)C)[nH]c5c4)N3c3cc(F)c(N4CCC(c5ccccc5)CC4)c(F)c3)cc2[nH]1)C(C)C,fold change (FC),[13],3
same,fold change (FC),[23],1
same,fold change (FC),[15],1
same,fold change (FC),[16],7
same,fold change (FC),[17],6
same,fold change (FC),[24],69
same,fold change (FC),[21],72
same,fold change (FC),[22],145
COC(=O)N[C@H](C(=O)N1CCC[C@H]1c1nc2ccc([C@H]3CC[C@H](c4ccc5nc([C@@H]6CCCN6C(=O)[C@@H](NC(=O)OC)C(C)C)[nH]c5c4)N3c3cc(Cl)c(N4CCCCC4)c(Cl)c3)cc2[nH]1)C(C)C,CLint scaled,[5],50 mL/min/kg
same,logD,[6],5.9
same,CLint scaled,[7],< 25 mL/min/kg
same,AUC(0-inf),[2],960 ng·h/mL
same,solubility kinetic,[8],< 0.6 µM
same,Papp,[9],0.03 ×10⁻⁶ cm/s
COC(=O)N[C@H](C(=O)N1CCC[C@H]1c1nc2cc([C@H]3CC[C@H](c4cc5nc([C@@H]6CCCN6C(=O)[C@@H](NC(=O)OC)C(C)C)[nH]c5cc4F)N3c3cc(F)c(N4CCC(c5ccccc5)CC4)c(F)c3)c(F)cc2[nH]1)C(C)C,Cmax,[1],754 nM
same,AUC(0-inf),[2],14000 ng·h/mL
same,Tmax,[3],24 h
same,concentration at 24 h,[4],754 nM
